Legend:
[1] = molecular target: T1, Nuclear factor erythroid 2-related factor 2 (Rattus norvegicus) (UniProt O54968); assay: Activation of Nrf2 in rat PC12 cells assessed as increase in GCLM protein level after 24 hrs by Western blot analysis; format: cell-based; settings: PC-12, filed as activator, dose 5-20 µM
T1 sequence (whole entry): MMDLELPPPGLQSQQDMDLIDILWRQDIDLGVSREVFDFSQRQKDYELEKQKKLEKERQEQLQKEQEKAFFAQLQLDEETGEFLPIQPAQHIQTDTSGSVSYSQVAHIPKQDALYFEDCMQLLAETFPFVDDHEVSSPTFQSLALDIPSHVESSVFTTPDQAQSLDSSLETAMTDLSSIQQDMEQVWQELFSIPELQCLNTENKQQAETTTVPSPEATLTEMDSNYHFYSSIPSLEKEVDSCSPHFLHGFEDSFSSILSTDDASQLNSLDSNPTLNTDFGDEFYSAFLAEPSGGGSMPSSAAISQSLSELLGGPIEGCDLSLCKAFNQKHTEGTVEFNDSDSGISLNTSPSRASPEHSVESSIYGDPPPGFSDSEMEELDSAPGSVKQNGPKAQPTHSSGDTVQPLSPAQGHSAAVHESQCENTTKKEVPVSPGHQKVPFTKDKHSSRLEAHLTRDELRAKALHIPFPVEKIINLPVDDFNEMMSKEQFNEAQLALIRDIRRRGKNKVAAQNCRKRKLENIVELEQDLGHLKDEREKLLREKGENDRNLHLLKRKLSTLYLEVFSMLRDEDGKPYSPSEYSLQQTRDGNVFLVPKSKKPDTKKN
Procedure, shortened: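 PC12 cells treated with compound for 24 h at rising concentrations; NQO1, HO-1, TrxR1, GCLM, GCLC protein detected by Western blot.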

PC-12 [2] = assay: Protection against 6-OHDA-induced oxidative damage in rat PC12 cells assessed as intracellular ROS level by measuring mean fluorescence intensity at 20 uM pretreated with compound followed by 6-OHDA stimulation by DCFH-DA staining based flow cytometry (reference value: 26327.34); format: functional
PC-12 [3] = assay: Protection against 6-OHDA-induced mitochondrial dysfunction in rat PC12 cells assessed as change in mitochondrial membrane potential loss at 20 uM pretreated with compound followed by 6-OHDA addition by JC-1 staining based flow cytometry (reference value: 26.8 %); format: functional
Procedure, shortened: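 Mitochondrial membrane potential in PC12 cells pretreated with compound (5, 10, 20 μM), then exposed to H₂O₂ (200 μM) or 6-OHDA (150 μM). JC-1 staining, red-to-green fluorescence shift read by flow cytometry. Mean ± SD, n = 3.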

PC-12 [4] = assay: Protection against H2O2-induced apoptosis in rat PC12 cells assessed as early apoptotic cells at 10 uM incubated for 24 hrs by annexin V FITC/propidium iodide staining based flow cytometry (reference value: 3.9 %); format: functional

**Q.** Which Activity [1] does the source give for `CCN(C)C(=O)N1CCN(C(=O)/C=C/c2ccc(F)cc2)C1=O` here?
**A.** The Activity was “Dose-dependent effect”.

**Q.** What about the Flu intensity (PC-12 [2]) of the same compound?
**A.** The Flu intensity was 9730.

**Q.** And the Activity (PC-12 [3])?
**A.** Its Activity is 10.7%.

**Q.** What about the Activity (PC-12 [4]) of the same compound?
**A.** The Activity was 2.1%.

From ChEMBL document CHEMBL4732088, “Identification and optimization of piperlongumine analogues as potential antioxidant and anti-inflammatory agents via activation of Nrf2” (Eur J Med Chem, 2021)
